Test [1] concerns NCI-H460. The test can be described thus: Anticancer activity against paclitaxel resistant variant human H460 cells. Format: functional, cell-based. The gist of the method:
(§1)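 H460 and the paclitaxel-resistant, P-gp-overexpressing H460taxR line were grown in RPMI 1640 with 10% heat-inactivated FCS, penicillin and streptomycin, at 37 C in 5% CO2. Cells were seeded in 96-well plates, dosed next day from DMSO stocks (DMSO <1%, matched DMSO control), and stained with sulforhodamine B at 72 h. IC50 came from four-parameter logistic fits; at least three experiments.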

Test [2] in a line: Anticancer activity against human NHFB cells. Format: ADME, cell-based. The procedure, abridged:
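Normal human fibroblasts (NHFB) were kept in DMEM with 10% heat-inactivated FCS, penicillin and streptomycin, at 37 C in 5% CO2. They were seeded in 96-well plates and treated next day, with DMSO below 1% and a matched DMSO control. Sulforhodamine B readout was at 72 h, with viability taken relative to control. IC50 came from four-parameter logistic fits; unreached values were recorded as >100 µM because of the solubility/DMSO limit.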

Test [3] deals with NCI-H460. The test can be described thus: Anticancer activity against human H460 cells. Format: functional, cell-based. The gist of the method:
as §1

With `COc1ccc(/C=C2/S/C(=N/c3ccccc3C)NC2=O)cc1`, the IC50 in the test on NCI-H460 [1] came to 1700 nM; in test [2], 195 µM; with NCI-H460 [3] it was 1780 nM.

On to `O=C1N/C(=N\c2ccc(Cl)cc2)S/C1=C/c1ccccc1O`, for which the IC50 with NCI-H460 [1] is 1180 nM; in test [2], over 100 µM; in the test on NCI-H460 [3], 1850 nM.

Take `CN(C)c1ccc(/C=C2/SC(=Nc3ccccc3)NC2=O)cc1`: the IC50 is 210 nM in the test on NCI-H460 [1], over 100 µM in test [2] and 500 nM in the test on NCI-H460 [3].

On to `CN(C)c1ccc(/C=C2/S/C(=N/c3ccc(Cl)cc3)NC2=O)cc1`, for which the IC50 in the test with NCI-H460 [1] is 2930 nM; in test [2], over 100 µM; with NCI-H460 [3], 2890 nM.

As for `COc1ccc(N=C2NC(=O)/C(=C\c3ccc(N(C)C)cc3)S2)cc1`, the IC50 in the test with NCI-H460 [1] is 1600 nM; in test [2], over 100 µM; in the test on NCI-H460 [3], 2520 nM.

`CC(=O)Nc1ccc(/C=C2/S/C(=N/c3cccc(Cl)c3)NC2=O)cc1`: the IC50 is 1250 nM in the test with NCI-H460 [1], over 100 µM in test [2] and 1190 nM in the test on NCI-H460 [3].

As to `CN(C)c1ccc(/C=C2/SC(=Nc3ccc(O)cc3)NC2=O)cc1`, the results for the IC50 (with NCI-H460 [1]; in test [2]; in the test with NCI-H460 [3]) were 1080 nM, over 100 µM and 1320 nM, respectively.

Regarding `Cc1ccccc1/N=C1\NC(=O)/C(=C\c2ccc(N(C)C)cc2)S1`, the results for the IC50 (with NCI-H460 [1]; in test [2]; in the test with NCI-H460 [3]) were 540 nM, over 100 µM and 650 nM, respectively.

With `CN(C)c1ccc(/C=C2/SC(=Nc3ccccc3Cl)NC2=O)cc1`, the IC50 with NCI-H460 [1] is 880 nM; in test [2] it was over 100 µM; in the test on NCI-H460 [3], 730 nM.

Consider `Cc1ccc(N=C2NC(=O)/C(=C\c3ccc(N(C)C)cc3)S2)cc1`, for which the IC50 was 820 nM in the test on NCI-H460 [1], over 100 µM in test [2] and 940 nM in the test with NCI-H460 [3].

The values are drawn from ChEMBL document CHEMBL1142338, “Design, synthesis, cytoselective toxicity, structure-activity relationships, and pharmacophore of thiazolidinone derivatives targeting drug-resistant lung cancer cells” (J Med Chem, 2008).
